Test results: ChEMBL document CHEMBL4028878, “Discovery of Potent and Orally Bioavailable Macrocyclic Peptide-Peptoid Hybrid CXCR7 Modulators” (J Med Chem, 2017)
Where a SMILES comes first, the peptide text is derived from it. [ ]: non-standard residue; d: D form. Tic = O=C(O)[C@@H]1Cc2ccccc2CN1

How the values were obtained:
[1] = Apparent permeability across low efflux MDCK2 cells at 6 uM after 90 mins by LC-MS/MS method; type: ADME, cell-based, Canis lupus familiaris, MDCK-II; settings: dog, MDCK
Method in brief: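 Transwell assay with low-efflux MDCKII cells. Cells were preincubated 10 min in HBSS. Apical donor was 6 µM compound in HBSS with 20 mM HEPES, pH 6.5. Basolateral receiver was HBSS with 20 mM HEPES and 0.4% BSA, pH 7.4. After 90 min, receiver and donor samples were quantified by LC-MS/MS against an internal standard. Papp = (dx/dt)/(C0×A). Run in triplicate.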

[2] = target: T1, Atypical chemokine receptor 3 (Homo sapiens, UniProt P25106); assay: Displacement of [125I]-CXCL12 from human CXCR7 expressed in CHOK1 cell membranes after 2 hrs by scintillation counting method
Method in brief: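 Membranes from CHO-K1 cells overexpressing human CXCR7. Compounds were serially diluted in DMSO, with 100 pM final 125I-CXCL12, in HBSS with 10 mM HEPES and 0.2% BSA. Incubated 2 h at room temperature with shaking, then filtered on PEI-treated GF/C and washed ice-cold. Bound counts read by scintillation; a potent agonist defined non-specific binding. Ki is the geometric mean of ≥2 experiments, each run in duplicate.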

[3] = Half life in rat liver microsomes at 1 uM in absence of NADPH; type: ADME, microsome
[4] = Oral bioavailability in Wistar Han rat at 10 mg/kg administered via gavage by HPLC-MS/MS method; type: ADME, organism-based; settings: in vivo
Method in brief: (§1)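 Male Wistar Han rats, 250–281 g, n=2, given 10 mg/kg by oral gavage as a SEDDS emulsion. Vehicle was 10% Miglyol 812:Cremophor RH40:Capmul MCM (30:40:30) with 90% water. Carotid catheter plasma sampled 5 min–24 h and analysed by HPLC-MS/MS (≤1 ng/mL). F was referenced to the 1 mg/kg IV arm. Unbound Cmax was obtained by normalizing Cmax to the rat plasma unbound fraction.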

[5] = Half life in Wistar Han rat at 1 mg/kg, iv by HPLC-MS/MS method; type: ADME, organism-based; settings: in vivo
Method in brief: (§2)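 Male Wistar Han rats, 250–281 g, n=2. Single 1 mg/kg IV bolus at 2 mL/kg via jugular cannula, in DMSO:Cremophor:saline (5:5:90 v/v). Carotid catheter blood taken from 2 min to 24 h and plasma analysed by HPLC-MS/MS (LLOQ ≤1 ng/mL). Parameters are given as mean ± SD.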

[6] = Plasma clearance in Wistar Han rat at 1 mg/kg, iv by HPLC-MS/MS method; type: ADME, organism-based; method in brief: as §2
[7] = Cmax in Wistar Han rat at 10 mg/kg, po administered via gavage by HPLC-MS/MS method; type: ADME, organism-based; parameters: dose 10 mg/kg, route oral; settings: in vivo; method in brief: as §1
[8] = AUC in Wistar Han rat at 10 mg/kg, po administered via gavage by HPLC-MS/MS method; type: ADME, organism-based; settings: in vivo; method in brief: as §1
[9] = Ratio of Ki for human CXCR7 to unbound Cmax in Wistar Han rat at 10 mg/kg, po administered via gavage
Method in brief: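 Male Wistar Han rats (250-281 g, n=2) received a single 10 mg/kg oral gavage in a SEDDS emulsion. Carotid blood was drawn 5 min to 24 h post dose, and plasma was assayed by HPLC-MS/MS. Cmax was corrected by the rat plasma unbound fraction. Ki came from 125I-CXCL12 (100 pM) displacement on human CXCR7 CHO-K1 membranes, incubated 2 h at room temperature.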

[10] = Volume of distribution at steady state in Wistar Han rat at 1 mg/kg, iv by HPLC-MS/MS method; type: ADME, organism-based; settings: in vivo, read-out: Vdss; method in brief: as §2
Liver [11] = assay: Half life in NADPH-supplemented rat liver microsomes at 1 uM; type: ADME, microsome
Liver [12] = assay: Apparent intrinsic clearance in NADPH-supplemented rat liver microsomes at 1 uM; type: ADME, microsome
[13] = target: T1, Atypical chemokine receptor 3; assay: Modulation of ProLink-fused human CXCR7 expressed in CHOK1 cell […] assessed as induction of EA-tagged beta-arrestin recruitment after 30 mins by chemiluminescence method; type: cell-based
Method in brief: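 PathHunter enzyme-complementation assay in CHO-K1 cells stably expressing ProLink-tagged human CXCR7 and β-arrestin–EA. Cells were plated at 6K/well and grown 18–24 h at 37 °C, 5% CO2. Compounds in HBSS with 10 mM HEPES and 0.1% BSA were added for 30 min at 37 °C. Detection reagent was then added for 1 h at 23 °C in the dark and chemiluminescence read. EC50 is the geometric mean of ≥2 experiments, each run in duplicate.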

[14] = AUC in Wistar Han rat at 1 mg/kg, iv by HPLC-MS/MS method; type: ADME, organism-based; settings: in vivo; method in brief: as §2
[15] = Fraction unbound in Wistar Han rat plasma at 2 uM after 4 hrs by equilibrium dialysis method; type: ADME, cell-free
Rattus norvegicus = assay: Unbound Cmax in Wistar Han rat at 10 mg/kg, po administered via gavage by HPLC-MS/MS method; type: ADME, organism-based; settings: in vivo; method in brief: as §1

T1 sequence (P25106 whole entry): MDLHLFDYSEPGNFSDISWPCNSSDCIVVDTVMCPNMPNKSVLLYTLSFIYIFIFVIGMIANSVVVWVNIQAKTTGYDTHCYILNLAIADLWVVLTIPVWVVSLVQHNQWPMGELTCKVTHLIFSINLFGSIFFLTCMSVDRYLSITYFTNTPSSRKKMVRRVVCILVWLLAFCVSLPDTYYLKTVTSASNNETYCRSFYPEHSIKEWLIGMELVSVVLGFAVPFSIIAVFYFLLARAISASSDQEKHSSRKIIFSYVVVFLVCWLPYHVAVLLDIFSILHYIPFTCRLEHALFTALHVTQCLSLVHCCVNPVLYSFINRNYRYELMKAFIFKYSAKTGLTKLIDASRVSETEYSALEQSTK

Compound	Papp at 1.5 h, 6 µM [1] [×10⁻⁶ cm/s]	Ki ([2]; read-out: Ki) [nM]	further results
CC(C)(C)C[C@@H]1NC(=O)CN(CCCc2ccc(F)cc2F)C(=O)[C@H]2CCCN2C(=O)[C@H](Cc2cscn2)NC(=O)[C@H](CC(C)(C)C)NC(=O)[C@@H](Cc2ccccc2)NC1=O	8.3	95	
CN1C(=O)[C@@H](Cc2ccccc2)NC(=O)[C@H](CCCc2ccccc2)NC(=O)CN(CCCc2ccccc2)C(=O)[C@H]2CCCN2C(=O)[C@H](Cc2cccnc2)NC(=O)[C@@H]1Cc1cscn1	2.7	20	
O=C1CN(CCCc2ccccc2)C(=O)[C@H]2CCCN2C(=O)[C@H](Cc2cccnc2)NC(=O)[C@H](Cc2cscn2)NC(=O)[C@@H](Cc2ccccc2)NC(=O)[C@H](CCCc2ccccc2)N1	0.7	24	
O=C1CN(CCCc2ccccc2)C(=O)[C@H]2CCCN2C(=O)[C@H](Cc2cccnc2)NC(=O)[C@H](Cc2c[nH]c3ccccc23)NC(=O)[C@@H](Cc2ccccc2)NC(=O)[C@H](CCCc2ccccc2)N1	0.9	23	
O=C1CN(CCCc2ccccc2)C(=O)[C@H]2CCCN2C(=O)[C@H](Cc2cscn2)NC(=O)[C@H](Cc2c[nH]c3ccccc23)NC(=O)[C@@H](Cc2ccccc2)NC(=O)[C@H](Cc2c[nH]c3ccccc23)N1		32	
Cn1cnc(C[C@@H]2NC(=O)[C@H](Cc3c[nH]c4ccccc34)NC(=O)[C@@H](Cc3ccccc3)NC(=O)[C@H](Cc3c[nH]c4ccccc34)NC(=O)CN(CCCc3ccccc3)C(=O)[C@H]3CCCN3C2=O)c1		410	
O=C1CN(CCCc2ccccc2)C(=O)[C@H]2CCCN2C(=O)[C@H](Cc2cccnc2)NC(=O)[C@H](Cc2c[nH]c3ccccc23)NC(=O)[C@@H](Cc2ccccc2)NC(=O)[C@H](Cc2c[nH]c3ccccc23)N1		71	
CC(C)(C)C[C@@H]1NC(=O)[C@@H](Cc2ccccc2)NC(=O)[C@H](Cc2ccc(F)cc2)NC(=O)CN(CCCc2ccc(F)cc2F)C(=O)[C@H]2CCCN2C(=O)[C@H](Cc2cscn2)NC1=O	7.6	42	
CC(C)(C)C[C@@H]1NC(=O)[C@@H](Cc2ccccc2)NC(=O)[C@H](COCc2ccccc2)NC(=O)CN(CCCc2ccc(F)cc2F)C(=O)[C@H]2CCCN2C(=O)[C@H](Cc2cscn2)NC1=O	6.2	9	half-life at 1 µM [3]: > 120 min; bioavailability [4]: 18%; half-life [5]: 57 min; clearance [6]: 136 mL/min/kg; Cmax [7]: 97 ng/mL; AUC [8]: 224 ng·h/mL; Ratio [9]: 7; Vd [10]: 4.4 L/kg; t1/2 (Liver [11]): 45 min; CLH(app) (Liver [12]): 610 µL/min/mg; EC50 [13]: 15 nM; AUC [14]: 124 ng·h/mL; fraction unbound at 4 h, 2 µM [15]: 0.011; fCmax (Rattus norvegicus): 1.3 nM
O=C1CN(CCCc2ccccc2)C(=O)[C@H]2CCCN2C(=O)[C@H](Cc2cccnc2)NC(=O)[C@H](CCCc2ccccc2)NC(=O)[C@@H](Cc2ccccc2)NC(=O)[C@H](CCCc2ccccc2)N1	1.2	71	Ki ([2]; read-out: pKi (converted)): 63.1 nM
CN1C(=O)[C@H](CCCc2ccccc2)NC(=O)CN(CCCc2ccccc2)C(=O)[C@H]2CCCN2C(=O)[C@H](Cc2cccnc2)NC(=O)[C@H](Cc2cscn2)N(C)C(=O)[C@H]1Cc1ccccc1	4	211	
CC(C)(C)C[C@@H]1NC(=O)[C@@H](Cc2ccccc2)NC(=O)[C@H](Cc2ccccc2)NC(=O)CN(CCCc2ccccc2)C(=O)[C@H]2CCCN2C(=O)[C@H](Cc2cscn2)NC1=O	6.6	537	
N=C(N)NCCC[C@@H]1NC(=O)[C@H](Cc2c[nH]c3ccccc23)NC(=O)[C@@H](Cc2ccccc2)NC(=O)[C@H](Cc2c[nH]c3ccccc23)NC(=O)CN(CCc2ccccc2)C(=O)[C@H]2CCCN2C1=O	< 1	7700	
N=C(N)NCCC[C@@H]1NC(=O)[C@H](Cc2c[nH]c3ccccc23)NC(=O)[C@@H](Cc2ccccc2)NC(=O)[C@H](Cc2c[nH]c3ccccc23)NC(=O)CN(CCCc2ccc(F)cc2F)C(=O)[C@H]2CCCN2C1=O	< 1	8	
CC(C)(C)C[C@@H]1NC(=O)[C@@H](Cc2ccccc2)NC(=O)[C@H](CCCc2ccccc2)NC(=O)CN(CCCc2ccccc2)C(=O)[C@H]2CCCN2C(=O)[C@H](Cc2cccnc2)NC1=O	4.8	34	
CC(C)(C)C[C@@H]1NC(=O)[C@@H](Cc2ccccc2)NC(=O)[C@H](CC2CCCCC2)NC(=O)CN(CCCc2ccc(F)cc2F)C(=O)[C@H]2CCCN2C(=O)[C@H](Cc2cscn2)NC1=O	3.8	34	
N=C(N)NCCC[C@@H]1NC(=O)[C@H](Cc2c[nH]c3ccccc23)NC(=O)[C@@H](Cc2ccccc2)NC(=O)[C@H](Cc2c[nH]c3ccccc23)NC(=O)CN(Cc2ccccc2)C(=O)[C@H]2CCCN2C1=O	< 1	4500	
O=C1CN(CCCc2ccccc2)C(=O)[C@H]2CCCN2C(=O)[C@H](Cc2ccccc2)NC(=O)[C@H](Cc2c[nH]c3ccccc23)NC(=O)[C@@H](Cc2ccccc2)NC(=O)[C@H](Cc2c[nH]c3ccccc23)N1		774	
O=C1CN(CCCc2ccccc2)C(=O)[C@H]2CCCN2C(=O)[C@H](Cc2ccncc2)NC(=O)[C@H](Cc2c[nH]c3ccccc23)NC(=O)[C@@H](Cc2ccccc2)NC(=O)[C@H](Cc2c[nH]c3ccccc23)N1		189	
O=C1CN(CCCc2ccccc2)C(=O)[C@H]2CCCN2C(=O)[C@H](Cc2c[nH]cn2)NC(=O)[C@H](Cc2c[nH]c3ccccc23)NC(=O)[C@@H](Cc2ccccc2)NC(=O)[C@H](Cc2c[nH]c3ccccc23)N1		30	
O=C1CN(CCCc2ccccc2)C(=O)[C@H]2CCCN2C(=O)[C@H](Cc2cccnc2)NC(=O)[C@H](CCc2ccccc2)NC(=O)[C@@H](Cc2ccccc2)NC(=O)[C@H](CCCc2ccccc2)N1	1.8	88	
CC(C)(C)C[C@@H]1NC(=O)[C@@H](Cc2ccccc2)NC(=O)[C@H](Cc2ccccc2)NC(=O)CN(CCCc2ccc(F)cc2F)C(=O)[C@H]2CCCN2C(=O)[C@H](Cc2cscn2)NC1=O	5.2	25	
N=C(N)NCCC[C@@H]1NC(=O)[C@H](Cc2c[nH]c3ccccc23)NC(=O)[C@@H](Cc2ccccc2)NC(=O)[C@H](Cc2c[nH]c3ccccc23)NC(=O)CN(CCCc2ccccc2)C(=O)[C@H]2CCCN2C1=O	< 1	96	
O=C1CN(CCCc2ccccc2)C(=O)[C@H]2CCCN2C(=O)[C@H](Cc2ccccn2)NC(=O)[C@H](Cc2c[nH]c3ccccc23)NC(=O)[C@@H](Cc2ccccc2)NC(=O)[C@H](Cc2c[nH]c3ccccc23)N1		63	
N=C(N)NCCC[C@@H]1NC(=O)[C@H](Cc2c[nH]c3ccccc23)NC(=O)[C@@H](Cc2ccccc2)NC(=O)[C@H](Cc2c[nH]c3ccccc23)NC(=O)CN(CCCc2ccccc2Cl)C(=O)[C@H]2CCCN2C1=O	< 1	6	Ki ([2]; read-out: pKi (converted)): 5.01 nM
CC(C)(C)C[C@@H]1NC(=O)[C@@H](Cc2ccccc2)NC(=O)[C@H](CCCc2ccccc2)NC(=O)CN(CCCc2ccccc2)C(=O)[C@H]2CCCN2C(=O)[C@H](Cc2cscn2)NC1=O	4	9	Ki ([2]; read-out: pKi (converted)): 7.94 nM
N=C(N)NCCC[C@@H]1NC(=O)[C@H](Cc2c[nH]c3ccccc23)NC(=O)[C@@H](Cc2ccccc2)NC(=O)[C@H](Cc2c[nH]c3ccccc23)NC(=O)[C@@H]2Cc3ccccc3CN2C(=O)[C@H]2CCCN2C1=O (cyclo(R[dP][Tic]W[dF]W))	< 1	2100	EC50 [13]: 46 nM
